Bfl-1 Bim block = human Bim-Bfl-1 interaction inhibition; inhibition, % at 10 µM; Bead-based flow cytometry, Bim-Bfl-1 binding inhibition; 190,000 compounds, 0.12% hits;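 note: 0% = wells without compound plus tracer and 100% = blocker peptide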
Target sequence (Q16548 whole entry, looked up): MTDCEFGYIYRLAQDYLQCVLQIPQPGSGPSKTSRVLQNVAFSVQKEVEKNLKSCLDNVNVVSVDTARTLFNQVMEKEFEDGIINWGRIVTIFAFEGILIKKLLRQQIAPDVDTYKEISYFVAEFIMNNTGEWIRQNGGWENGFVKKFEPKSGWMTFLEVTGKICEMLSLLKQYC
Bcl-B Bim block = disrupts Bim peptide binding to human Bcl-B. Q9HD36. bead-based flow cytometry. inhibition, % at 10 µM. 190,000 compounds, 0.073% hits. AID 951;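 note: 0% = tracer peptide without compound and 100% = reference inhibitor peptide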
Bcl-XL Bim block = human Bim-Bcl-XL interaction inhibition; Q07817; Bim peptide-Bcl-XL binding, bead flow cytometry, fluorescence; inhibition, % at 10 µM; 190,000 compounds, 0.04% hits; AID 1007
Target sequence (Q07817 whole entry, looked up): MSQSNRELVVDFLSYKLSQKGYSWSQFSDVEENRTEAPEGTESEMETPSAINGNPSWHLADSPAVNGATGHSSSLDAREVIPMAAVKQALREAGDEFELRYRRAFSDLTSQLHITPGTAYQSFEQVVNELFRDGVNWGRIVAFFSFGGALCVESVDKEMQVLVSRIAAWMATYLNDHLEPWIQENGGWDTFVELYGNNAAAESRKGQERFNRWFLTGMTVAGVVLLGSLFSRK
Bim-Bcl-W = inhibitors of Bim-Bcl-W interaction, human | Q92843 | bead-based flow cytometry, Bim peptide-Bcl-W binding | inhibition, % at 10 µM | 190,000 compounds, 0.02% hits | AID 952;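 note: 0% = bound tracer without compound and 100% = peptide blocker; higher means less fluorescent Bim peptide bound to Bcl-W beads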
Rad51 HR inh = Rad51 (human) homologous recombination inhibition; AID 1385; inhibition, % at 10 µM; Q06609; hRad51 DNA strand exchange, fluorescence dequenching; 200,000 compounds, 0.085% hits;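 active = inhibition above 40% at the single screening dose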;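 note: 0% = DMSO control wells and 100% = blanks with heterologous ssDNA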
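Test system: preformed human Rad51 ssDNA filaments. Compound dosing: single dose, 10 µM final compound. Incubation: filaments 15 min 37 °C, then compound 30 min. Technique: FRET fluorescence dequenching, excitation 485 nm, emission 520 nm. Read-out basis: percent inhibition from fluorescence, normalised to plate control and blank means. Benchmarks: plate controls and plate blanks.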
Bcl-2 Bim block = inhibitors of Bim-Bcl-2 interaction, human; inhibition, % at 10 µM; P10415; Bead-based flow cytometry, Bim peptide-Bcl-2 binding; 190,000 compounds, 0.06% hits; in the data active = inhibition above about 40%;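 note: 0% = no compound wells with probe peptide and 100% = reference peptide inhibitor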
Target sequence (P10415 whole entry, looked up): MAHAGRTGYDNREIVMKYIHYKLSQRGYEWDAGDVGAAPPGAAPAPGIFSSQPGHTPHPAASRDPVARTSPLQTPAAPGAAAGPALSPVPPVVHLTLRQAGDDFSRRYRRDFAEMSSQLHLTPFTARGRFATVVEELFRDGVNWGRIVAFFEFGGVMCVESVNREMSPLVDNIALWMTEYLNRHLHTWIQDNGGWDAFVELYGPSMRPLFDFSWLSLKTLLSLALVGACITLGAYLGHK
* marks the source's active call; other numbers are inactive results; i = inactive; / = no result given. A selection: hits, their analogues and other compounds. The true share with any hit is near 0.23%. Cut-off read from the data, not from the text of the source, unless noted: active = inhibition above about 40%.

SMILES	Bfl-1 Bim block	Bcl-B Bim block	Bcl-XL Bim block	Bim-Bcl-W	Rad51 HR inh	Bcl-2 Bim block
CCN(CC)c1ccc(NC2=C(Cl)C(=O)c3ccccc3C2=O)cc1	70.0*	-39.0	-6.0	21.0	/	16.0
Cc1csc2c(=O)n(CCO)c(=O)[nH]c12	/	/	/	/	20.0	/
CC(C(O)C12CC3CC(CC(C3)C1)C2)N1CCCCC1 (stereo not given)	-2.0	-3.0	-2.0	-1.0	11.1	0.0
COc1ccc(OC)c(N=c2ssnc2Cl)c1	41.0*	-15.0	0.0	7.0	-0.7	5.0
CC(=NCCCn1ccnc1)C1=C(O)c2ccccc2C1=O	63.0*	86.0*	18.0	11.0	-6.1	87.0*
COc1ccc(C2=NN(C3=NN=C(N)Cc4ncnn43)C(O)(C(F)(F)F)C2)cc1 (stereo not given)	-9.0	-3.0	-2.0	0.0	56.4*	-2.0
COc1ccccc1-n1c(-c2cc(-c3ccc(F)cc3)n[nH]2)n[nH]c1=S	38.0	24.0	16.0	47.0*	3.5	44.0*
COc1cccc(C2(O)CC(C(F)(F)F)=NN2C(=O)c2ccccn2)c1 (stereo not given)	-8.0	-3.0	0.0	-2.0	-4.4	-3.0
Cc1ccc(-c2ccc(CCC(=O)O)n2NC(=O)c2cccs2)cc1	/	/	35.0	28.0	-10.1	92.0*
CC1Nc2ccccc2C(=O)N1NS(=O)(=O)c1ccccc1 (stereo not given)	43.0*	25.0	42.0*	28.0	5.0	29.0
CCCCN1CCCC1CNC(=O)c1cc(C#N)c2ccccc2c1OC (stereo not given)	-3.0	-1.0	-2.0	-1.0	-0.5	-4.0
O=C(NCCCO)Nc1ccc2nc(-c3ccco3)c(-c3ccco3)nc2c1	65.0*	28.0	29.0	46.0*	/	46.0*
CC(=O)OCCCNc1cc(Sc2ccc(C)cc2)c2nonc2c1[N+](=O)[O-]	-3.0	-10.0	-3.0	1.0	2.0	0.0
O=C(COc1ccc(Br)cc1CNC1CCCCC1)NCCc1ccccc1	54.0*	67.0*	1.0	-7.0	6.9	78.0*
O=[N+]([O-])c1ccc(N/N=C/c2ccc(O)c(O)c2O)c(S(=O)(=O)N2CCOCC2)c1	63.0*	10.0	15.0	40.0*	0.5	27.0
CC(C)CNc1nc(SCC(=O)Nc2ccccc2)nc(N2CCOCC2)n1	0.0	2.0	3.0	7.0	6.3	2.0
CCOC(=O)CN1C(=O)N[C@@H](CCc2ccccc2)[C@@H](C(=O)OC)[C@H]1C	/	/	/	/	52.9*	/
Cc1nnc(SCC(=O)c2ccc(Cl)cc2)s1	-4.0	-6.0	-4.0	-7.0	40.5*	-6.0
COc1cc(/C=C2/NC(=O)N(Cc3ccccc3F)C2=O)ccc1O	4.0	13.0	4.0	0.0	/	5.0
CCOC(=O)C1(CCCc2ccccc2)CCN(C(=O)CCC2=NNC(=O)CC2)CC1	-3.0	-8.0	-2.0	-1.0	-20.1	0.0
CC(=O)OCCNc1cc(Sc2nc3ccccc3[nH]2)c2nonc2c1[N+](=O)[O-]	44.0*	0.0	0.0	9.0	-6.3	2.0
O=C(Cc1ccccc1)N/N=C/c1cccn1-c1ccc([N+](=O)[O-])cc1	21.0	50.0*	25.0	26.0	-11.0	31.0
COc1ccc(N2CCN(C(=O)c3cn(C)c(=O)c4c3c3ccccc3n4C)CC2)cc1	-18.0	-8.0	-10.0	-1.0	132.4*	-8.0
Brc1ccc2ncnc(Nc3ccc(N4CCOCC4)cc3)c2c1	5.0	48.0*	3.0	7.0	3.7	5.0
COC(=O)c1ccc(/C=N/NC(=O)CC(=O)NCc2cccnc2)cc1	32.0	51.0*	3.0	5.0	-0.8	54.0*
SMILES	Bfl-1 Bim block	Bcl-B Bim block	Bcl-XL Bim block	Bim-Bcl-W	Rad51 HR inh	Bcl-2 Bim block
CC(=O)c1ccc(N2CCN(C(=O)Nc3cccc(F)c3)CC2)cc1	-4.0	0.0	-4.0	-4.0	-2.5	-6.0
COC(=O)c1cc(OC)c(OC)cc1NC(=O)Nc1cccc(C(C)=O)c1	62.0*	77.0*	10.0	3.0	-15.1	85.0*
Cc1ccc(N(CC(=O)O)S(C)(=O)=O)cc1	-4.0	-5.0	-2.0	-2.0	9.6	-1.0
Cc1cc(NC(=O)CCCC(=O)NCc2ccccc2)no1	27.0	43.0*	1.0	0.0	-72.2	51.0*
CNC(=O)n1cc(C)c(-c2cccs2)n1	/	/	/	/	11.4	/
O=C(Nc1ccc(N2CCOCC2)cc1)Nc1ccc2nc(-c3ccco3)c(-c3ccco3)nc2c1	29.0	0.0	6.0	14.0	1.4	5.0
O=C(O)CCC(=O)N(Cc1ccco1)C1CC(=O)N(c2ccccc2)C1=O (stereo not given)	/	/	/	/	10.8	/
O=C(COc1ccccc1Br)NCc1ccccn1	44.0*	75.0*	10.0	5.0	-0.1	71.0*
Nc1nc(Nc2cccc(F)c2)nc(NCc2ccco2)c1[N+](=O)[O-]	/	/	/	/	16.2	/
O=C1c2ccccc2-c2onc3ccc(N4CCCC4)c1c23	42.0*	30.0	63.0*	63.0*	i	46.0*
CCn1c(C)c(/C=N/Nc2nc3ccccc3s2)c2ccccc21	/	/	23.0	21.0	/	87.0*
Cc1ccc(SCc2c(-c3ccccc3)nn(C)c2Cl)cc1	0.0	2.0	4.0	1.0	0.0	3.0
COc1ccc(C(=O)C[n+]2ccc(-c3nnc4n3CCC4)cc2)cc1	7.0	-12.0	-6.0	-1.0	/	-4.0
Cc1cc2nc3c(nc2cc1C)C1(C(=O)O)CCC3(C)C1(C)C (stereo not given)	-7.0	-8.0	-11.0	-1.0	40.3*	-6.0
COC(=O)c1cccc(NC(=O)CSc2nnc(C)n2C)c1	-7.0	-4.0	-2.0	-2.0	-14.4	-6.0
CC(=O)NC1=C(NC2CCS(=O)(=O)C2)C(=O)c2ccccc2C1=O (stereo not given)	41.0*	6.0	2.0	14.0	1.7	6.0
COc1ccc2cc3c(N)c(C(=O)NCc4ccco4)sc3nc2c1	4.0	-2.0	0.0	-1.0	-4.1	1.0
Cc1ccc(Sc2c(C#N)c(-c3ccccc3)nn2C)cc1	47.0*	68.0*	8.0	10.0	6.8	78.0*
O=C(N/N=C/c1ccc(O)c(O)c1O)/C(=C/c1ccc([N+](=O)[O-])cc1)NC(=O)c1ccccc1	41.0*	9.0	5.0	27.0	3.0	21.0
O=C(Oc1ccc(-c2cnc3ccccc3n2)cc1)c1cc([N+](=O)[O-])ccc1Cl	0.0	-9.0	-1.0	1.0	-0.6	-7.0
O=C(Nc1ccccc1)C1=C(c2ccccc2)S(=O)(=O)CCS1(=O)=O	-10.0	-1.0	-3.0	-3.0	41.6*	-3.0
COc1ccc(Sc2ccccc2CN(C)C)cc1OC	-1.0	-1.0	-6.0	-2.0	4.8	-8.0
O=C(NCCCN1CCN(CCCNC(=O)c2cc([N+](=O)[O-])ccc2Cl)CC1)c1cc([N+](=O)[O-])ccc1Cl	2.0	78.0*	13.0	13.0	-4.5	10.0
CCOC(=O)/C(C#N)=C/c1cccc(F)c1	-3.0	-1.0	1.0	0.0	8.4	-3.0
O=C(Nc1cccc(Br)c1)c1ccc(OC2CSC2)cc1	-4.0	-6.0	-2.0	-1.0	15.5	-7.0

Screening data: PubChem, several laboratories
